Screens: PubChem BioAssay, several laboratories
Hsp70 activator: transcriptional activators of Hsp70; HeLa Hsp70 promoter luciferase reporter, luminescence; scaled: vehicle 0, proteasome-inhibitor control 100%; activation, % at 10 µM; 200,000 compounds, 0.04% hits;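 active means activation above the mean across all tested compounds plus 3 SD, cutoff set per campaign, cut at about 5.5% in these data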
PERK inhibitor: inhibitors of human PERK kinase; CHO PERK-DD fusion, SEAP luminescence translation reporter; inhibition, % at 5.6 µM; 220,000 compounds, 0.17% hits;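 active means inhibition above the mean inhibition of all tested compounds plus 3 SD, set separately per screening campaign, cut at about 2.9% in these data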;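 further: PERK kinase domain activated by AP20187 dimerizer at 100 nM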
HSF1 inh: HSF1 inhibition | AID 2098 | NIH3T3-HGL HSE-luciferase, MG132-induced, luminescence 8 h; stronger effect = lower value | 300,000 compounds, 0.77% hits | activity change, negative = inhibition, % at 7.5 µM (by protocol);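 active means more than half of replicate wells show activity change below -50%, luminescence cut by over half; inconclusive means some wells, but at most half, below -50%; inactive means no replicate well below -50%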;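 further: luciferase reports HSF-1 transcriptional activity via heat shock element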
STAT3 act-1: increases IL-6 driven STAT3 reporter signal; U3A cells, IL-6 STAT3-luciferase reporter, luminescence; 100% = signal with IL-6 EC80 alone; activation (% of control), % at 5.6 µM; 190,000 compounds, 0.91% hits;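 active means activation above the screen-wide mean of compound activation plus 3 SD, cut at about 130% in these data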
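Material: STAT3-luciferase reporter U3A cells. Controls: IL-6-treated wells, 100% activation. Read-out: % activation versus median of IL-6-stimulated wells. Probe or stimulus: IL-6 stimulus at 33 ng/mL final. Timing: compound 1 h, then IL-6 6 h at 37 °C. Signal: reporter luminescence signal.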
AHR act: activates the human aryl hydrocarbon receptor. P35869. AHR-responsive luciferase reporter cells, luminescence. activation, % at 5 µM. 320,000 compounds, 2.5% hits. AID 2796; in the data active means activation above about 47%
Target sequence (P35869 whole entry, looked up): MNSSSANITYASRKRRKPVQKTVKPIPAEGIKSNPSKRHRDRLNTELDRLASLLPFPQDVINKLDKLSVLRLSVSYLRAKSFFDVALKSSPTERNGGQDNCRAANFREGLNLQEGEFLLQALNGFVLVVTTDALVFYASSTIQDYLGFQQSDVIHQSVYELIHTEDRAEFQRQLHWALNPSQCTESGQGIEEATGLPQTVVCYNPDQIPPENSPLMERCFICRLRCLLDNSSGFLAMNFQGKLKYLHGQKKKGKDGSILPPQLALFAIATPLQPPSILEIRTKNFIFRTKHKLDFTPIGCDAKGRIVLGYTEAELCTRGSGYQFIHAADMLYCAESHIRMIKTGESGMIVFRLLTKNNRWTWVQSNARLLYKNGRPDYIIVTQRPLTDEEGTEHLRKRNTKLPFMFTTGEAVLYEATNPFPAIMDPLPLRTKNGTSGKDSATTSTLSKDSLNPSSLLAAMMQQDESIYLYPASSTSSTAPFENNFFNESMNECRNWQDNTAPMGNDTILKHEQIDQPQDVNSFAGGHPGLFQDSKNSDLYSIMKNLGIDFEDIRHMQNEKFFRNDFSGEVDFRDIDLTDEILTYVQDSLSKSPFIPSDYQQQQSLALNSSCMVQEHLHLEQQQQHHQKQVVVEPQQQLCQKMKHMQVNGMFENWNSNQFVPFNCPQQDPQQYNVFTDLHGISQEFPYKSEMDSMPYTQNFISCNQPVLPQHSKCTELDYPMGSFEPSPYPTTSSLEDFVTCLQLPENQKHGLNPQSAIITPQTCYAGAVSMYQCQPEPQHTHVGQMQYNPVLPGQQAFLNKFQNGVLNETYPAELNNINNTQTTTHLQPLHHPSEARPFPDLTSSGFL
PolyA inhibitor: blocks polyadenylation in yeast reporter cells; S. cerevisiae SKY197-pL101 polyadenylation reporter, beta-gal luminescence; efflux-impaired pdr1/pdr3 knockout yeast; score 100 = 6 SD above DMSO; activity score, % at 12 µM; 300,000 compounds, 0.02% hits; AID 1875;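 active means lowest replicate activity score at least 50, where 100 means six control SD above control mean; inconclusive means lowest score under 50 but half or more replicates reach 50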;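 further: yeast exposed to compound for 9 h at 30 °C; higher score means more reporter readthrough which indicates perturbed polyadenylation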
STAT3 act-2: confirmation of STAT3 signaling activators; potentiation (% of control), % at 5.7 µM; U3A STAT3-luciferase reporter, IL-6 potentiation, luminescence; U3A cells lack STAT1; 100 means same as IL-6 alone; 1,200 compounds, 64% hits; shares compounds with STAT3 act-1;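 active means percent activation of the STAT3 luciferase reporter above a set limit taken from the earlier primary screen, cut at about 130% in these data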
NFkB act 2: counter-screen for STAT3 activators: NF-kappaB activation; human cells, NF-kappaB reporter activation; 1,200 compounds, 11% hits; activation (% of control), % at 5.7 µM; shares compounds with STAT3 act-1; AID 1309; in the data active means activation above about 120%;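 further: reporter induced by TNF-alpha stimulation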
STAT1 act STAT3c: activates STAT1, counter-screen to STAT3 activators. activation (% of control), % at 5.7 µM. shares compounds with STAT3 act-1. 1,200 compounds, 13% hits. NIH 3T3 STAT1-luciferase reporter, IFN-gamma, luminescence;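 active means activation above the solvent-only control well mean plus 3 SD, set per screening run, cut at about 120% in these data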
Hits are given with their value; i = inactive; ? = inconclusive; nt = no result shown. Rows were chosen to be rich in hits. Some 3.6% of all compounds tested hit in one or more screens of this group.

SMILES | Hsp70 activator | PERK inhibitor | HSF1 inh | STAT3 act-1 | AHR act | PolyA inhibitor | STAT3 act-2 | NFkB act 2 | STAT1 act STAT3c
CN(CC(=O)NC(=O)NCc1ccccc1)CC(=O)Nc1ccc(Cl)c(Cl)c1 | nt | nt | nt | nt | i | nt | nt | nt | nt
COc1ccccc1NC(=O)Cn1c(=O)sc2ccccc21 | i | i | i | i | i | i | nt | nt | nt
NS(=O)(=O)OCCCc1ccc(C(F)(F)F)cc1 | nt | nt | i | nt | i | ? | nt | nt | nt
CSc1nc(O)c(/C=C2\C=Nc3ccccc32)[nH]1 | i | i | i | 138 | 76 | i | 146 | i | 123
C=CCN(CC=C)C(=O)Nc1cc(OC)ccc1OC | nt | i | i | nt | nt | i | nt | nt | nt
O=C(O)C(O)Cc1c[nH]c2ccccc12 (stereo unspecified) | i | i | nt | i | i | nt | nt | nt | nt
COC(=O)C(NC=O)C(O)(Cc1ccccc1)C(F)(F)F (stereo unspecified) | i | i | nt | 158 | i | nt | 152 | i | i
O=C(O)CCNc1cc2ccccc2cc1C(=O)O | i | i | i | 142 | i | i | i | i | i
CC12CCC(=O)N1C(C(=O)Nc1cc(C(F)(F)F)ccc1N1CCCCC1)CS2 (stereo unspecified) | nt | nt | i | nt | i | i | nt | nt | nt
CC(C)(C)c1nnc(NC(=O)c2cc(-c3ccccc3)nc3ccccc23)s1 | i | i | i | i | i | i | nt | nt | nt
Cn1nc(-c2ccccc2)c2nc3ccccc3nc21 | i | i | nt | 150 | i | ? | 140 | i | i
Cc1ccc(NC(=O)N2CCCC2C(=O)Nc2ccc3c(c2)OCCO3)cc1 (stereo unspecified) | nt | nt | i | nt | i | i | nt | nt | nt
CCc1ccc(NC(=O)c2cnc3scc(C)n3c2=O)cc1 | i | i | i | 154 | 63 | i | 165 | i | 138
CCOCCCNC(=O)c1ccc2c(c1)N=C(CC)c1cc(Br)ccc1S2 | i | i | i | 157.2 | i | i | i | 160.3 | i
Cc1oc2c(cc(NS(=O)(=O)c3ccc(F)cc3)c3ccccc32)c1C(=O)O | nt | nt | i | nt | i | i | nt | nt | nt
COC(=O)c1ccc(N2CCN(CC(=O)c3ccc(-c4ccccc4)cc3)CC2)c([N+](=O)[O-])c1 | i | i | i | 144 | i | i | 138 | i | 124
O=C(COC(=O)/C=C/c1cccc(C(F)(F)F)c1)NC1CCCCCC1 | nt | nt | nt | nt | i | nt | nt | nt | nt
COc1cccc2sc(Nc3nnc(-c4ccc(F)cc4)o3)nc12 | i | i | i | 159.2 | 65.6 | ? | 147.9 | i | i
CCOc1cc(S(=O)(=O)NCCCN2CCOCC2)ccc1F | nt | nt | i | nt | i | i | nt | nt | nt
COc1ccc(NS(=O)(=O)c2cc(C(=O)N3CCN(C/C=C/c4ccccc4)CC3)ccc2C)cc1 | nt | nt | i | nt | i | i | nt | nt | nt
Cn1c(=O)c2c(SCc3cccnc3)nc(CC(C)(C)C)nc2n(C)c1=O | i | i | i | i | i | i | nt | nt | nt
Cc1nc(SCC(=O)Nc2ccc(CN3CCCC3)cc2)c2c(C)c(C)sc2n1 | nt | nt | nt | nt | i | nt | nt | nt | nt
Cc1cccc(C)c1NC(=O)CN(C)CC(=O)Nc1cc(Cl)ccc1C#N | i | i | i | 138 | i | i | i | i | i
O=C(N/N=C/c1ccc(Br)cc1)c1ccccc1-n1cccc1 | i | i | i | 148.4 | 71.1 | i | i | i | i
Cc1c(NC(=O)COC(=O)c2ncc(Cl)c(Cl)c2Cl)c(=O)n(-c2ccccc2)n1C | nt | nt | i | nt | i | i | nt | nt | nt
SMILES | Hsp70 activator | PERK inhibitor | HSF1 inh | STAT3 act-1 | AHR act | PolyA inhibitor | STAT3 act-2 | NFkB act 2 | STAT1 act STAT3c
COc1ccc(C=NNC(=O)c2ccccc2OCc2ccc(F)cc2)c(OC)c1 | nt | nt | nt | nt | i | nt | nt | nt | nt
CCn1c(=O)c(C(=O)Nc2ccsc2C(=O)OC)c(O)c2ccccc21 | i | i | i | 138 | i | i | 151 | i | i
CCOc1ccc(NC(=O)CN(C)CC(=O)Nc2cc(Cl)ccc2C#N)cc1OCC | i | i | i | 154 | 55 | i | i | i | i
Cc1ccc(Nc2c(-c3ccccc3)nc3cnccn23)cc1 | i | i | i | i | i | i | nt | nt | nt
CCCCCn1nc(C(=O)OCc2nnc(-c3ccccc3)o2)c2ccccc2c1=O | nt | nt | i | nt | i | i | nt | nt | nt
N#C/C(=C/c1ccccc1[N+](=O)[O-])c1nc(C2CC2)cs1 | i | i | i | 147 | 71 | i | 158 | i | i
O=C(CC(=O)Nc1ccc(Cl)cc1)N/N=C\c1cccc(F)c1 | nt | nt | i | nt | i | i | nt | nt | nt
O=C(N/N=C/c1cn(-c2ccccc2)nc1-c1cc2ccccc2o1)c1cccnc1 | i | i | i | 158.6 | 51.4 | i | 179.0 | 138.4 | 204.2
O=C(CSc1nnc(CNC(=O)C23CC4CC(CC(C4)C2)C3)n1-c1ccccc1)Nc1ccccc1 | i | i | i | i | i | i | nt | nt | nt
Cn1cc([C@@H]2C[C@H]3CN(C4CCCC4)C(=O)[C@]34CCCN24)c(-c2ccccc2)n1 | i | i | nt | i | i | i | nt | nt | nt
N=c1c2ccccc2nc2n1CCCCCCCCCCC2 | nt | nt | i | nt | i | i | nt | nt | nt
Cc1cc(Nc2ccccc2F)n2nc(C)nc2n1 | i | i | i | i | i | i | nt | nt | nt
COCCNC(=O)c1cc2c(-c3ccc(Cl)cc3)nn(C)c2s1 | i | i | i | 152.3 | 59.1 | i | 138.8 | i | i
Cc1ccc(OCc2nc(C#N)c(NCc3ccc4c(c3)OCO4)o2)cc1 | i | i | i | i | i | i | nt | nt | nt
COc1ccc(C)c2sc(=NC(=O)c3ccccc3)n(C)c12 | i | i | i | 136 | i | i | 139 | 148 | 182
Cc1cccc(/C=N/NC(=O)C(C)Nc2cccc3ccccc23)n1 (stereo unspecified) | i | i | nt | 164 | i | i | 139 | i | i
Cn1c(=O)c2c(ncn2CC(=O)OCCCC(=O)c2ccc(Br)cc2)n(C)c1=O | nt | nt | nt | nt | i | nt | nt | nt | nt
CS(=O)(=O)N1CCN(c2ccccc2NC(=O)c2ccc3ccccc3c2)CC1 | i | i | i | i | i | i | nt | nt | nt
COC(=O)c1ccccc1S(=O)(=O)Nc1ccc2cn[nH]c2c1 | i | i | i | 143 | i | i | i | i | i
COc1cc(C2C(C#N)=C(N)Oc3cc4c(cc32)OCO4)cc(OC)c1OC (stereo unspecified) | i | i | i | 147 | i | i | i | 162 | i
